Experimental data taken from ChEMBL document CHEMBL3580599, “Synthesis and Biological Evaluation of Novel Homoisoflavonoids for Retinal Neovascularization” (J Med Chem, 2015).
Calls of active or inactive are those of the source. No cut-off for these calls is given here.

Key:
[1] = (§1) Growth inhibition of human HREC cells assessed as reduction in cell number after 48 hrs by alamarBlue based fluorescence assay; type: functional
How it was run: (§2)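 Cells (2,500 per well in growth medium) were allowed 24 h, then exposed 48 h to compound over 0.5 nM–500 μM. alamarBlue was added and fluorescence read 4 h later (ex 560/em 590 nm). Dose-response curves were fitted relative to DMSO control; compounds not reducing cell number ≥50% at the top concentration were reported as GI50 >100 μM.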

HREC [2] = test: as §1; type: functional; how it was run: as §2
[3] = Growth inhibition of human HUVEC cells assessed as reduction in cell number after 48 hrs by alamarBlue based fluorescence assay; how it was run: as §2
[4] = Growth inhibition of human 92-1 cells assessed as reduction in cell number after 48 hrs by alamarBlue based fluorescence assay; type: functional; how it was run: as §2
Y79 = test: Growth inhibition of human Y79 cells assessed as reduction in cell number after 48 hrs by alamarBlue based fluorescence assay; type: functional; details: Y79, 48 h; how it was run: as §2
[5] = Selectivity ratio of GI50 for HUVEC cells to GI50 for human HREC cells; type: ADME, cell-based; details: HUVEC cells and HREC cells, read-out: RatioGI50
[6] = Selectivity ratio of GI50 for human Y79 cells to GI50 for human HREC cells; type: ADME, cell-based; details: Y79 cells and HREC cells
[7] = Selectivity ratio of GI50 for human 92-1 cells to GI50 for human HREC cells; type: ADME, cell-based; details: 92-1 cells and HREC cells
[8] = Induction of apoptosis in human HREC cells assessed as nuclear morphology after 8 hrs by EdU incorporation assay; type: cell-based
How it was run: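 HRECs (25,000) on attachment-factor-coated coverslips, 24 h growth, then 12 h in serum-free EBM-2. Incubated 8 h with 10 μM EdU plus compound at various concentrations, then processed by click chemistry with DAPI counterstain and imaged. Nuclear morphology and EdU-positive cells were scored by image analysis. n = 3, at least triplicate experiments, SEM.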

HREC [9] = test: Inhibition of cell migration in human HREC cells after 8 hrs scratch-wound assay; type: functional, cell-based
How it was run: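 HRECs (10⁵ per coated well) grown to confluence in EGM-2, starved 12 h in serum-free EBM-2, then scratched with a pipette tip and rinsed. Incubated in EGM-2 with compound at 37 °C, 5% CO₂. After 8 h, cells migrated into the scratch were counted from images.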

HREC [10] = test: Antiangiogenic activity in human HREC cells assessed as inhibition of tube formation after 8 hrs by matrigel assay; type: functional, cell-based
How it was run: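 HRECs, 7,500 per well in EGM-2, plated on Matrigel basement membrane with or without compound; after 8 h, imaged and tube length measured by image analysis.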

[11] = Induction of apoptosis in human HREC cells assessed as activated caspase 3 up to 2 uM after 4 hrs by immunofluorescence assay; type: functional
How it was run: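 HRECs on coated coverslips, overnight in EGM-2, then treated 4 h at indicated concentrations. Fixed in 4% paraformaldehyde, permeabilized with 0.5% Triton X-100, immunostained for activated caspase 3 and imaged by confocal microscopy. Staurosporine 1 μM served as positive control.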

[12] = Induction of apoptosis in human HREC cells up to 2 uM after 4 hrs by TUNEL assay; type: functional
How it was run: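 HRECs, 25,000 per coated coverslip, grown overnight in EGM-2, then 4 h in fresh medium with compound. Fixed in 4% paraformaldehyde 20 min at room temperature, permeabilized with 0.25% Triton X-100 20 min, then TUNEL-labelled with DAPI counterstain. Percent apoptotic cells counted on three low-power fields per coverslip. n = 3, SEM.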

[13] = Toxicity in human HREC cells up to 2 uM by trypan blue exclusion assay; type: cell-based
How it was run: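 HRECs in complete EGM-2 grown to 70% confluency, then treated 48 h with compound. After trypsinization, live and dead cells, including floating cells, were counted by Trypan blue on a hemocytometer. Viability taken as live/total cells. n = 3, triplicate experiments, SEM.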

HREC [14] = test: Induction of cell cycle arrest in human HREC cells assessed as cells accumulation at G2/M phase after 48 hrs by propidium iodide before flow cytometry analysis; type: functional, cell-based
How it was run: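 HRECs grown to 50% confluency in EGM-2, serum-starved overnight, then 48 h in fresh EGM-2 with compound. Fixed in 66% EtOH 2 h at 4 °C, stained with 20 μg/mL propidium iodide with 0.1% Triton X-100 and RNase for 30 min at 37 °C, then analysed by flow cytometry. Duplicate experiments.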

Mus musculus [15] = species on record: Mus musculus; test: Inhibition of retinal neovascularization in oxygen-induced retinopathy mouse model at 1 uM in each eye relative to vehicle treated control; type: functional, organism-based
How it was run: (§3)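 Newborn C57BL/6 pups with nursing mother held in 75% O₂ from P7 to P12. At P12, under isoflurane, 0.5 μL of a 10 μM solution (DMSO stock diluted into PBS) was injected intravitreally into each eye, estimated to give 1 μM in vitreous. Controls got vehicle or 5 ng anti-VEGF antibody. Retinas were whole-mounted, stained with isolectin B4-Alexa 488 and imaged by confocal microscopy.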

Mus musculus [16] = species on record: Mus musculus; test: Ocular toxicity in mouse model assessed as gross morphological changes in retinal vasculature at 1 uM; type: organism-based; details: in vivo; how it was run: as §3

Structure (SMILES): COc1ccc(CC2COc3cc(OC)c(OC)c(OC)c3C2=O)cc1OC(=O)[C@H](Cc1ccccc1)NC(=O)OC(C)(C)C (some centres not stated)
- GI50 [1]: 0.055 µM
- inhibition (HREC [2]): Dose-dependent effect
- GI50 at 48 h [3]: 0.75 µM
- GI50 [4]: > 100 µM
- GI50 (Y79): 12 µM
- selectivity ratio [5]: 14
- selectivity ratio [6]: 218
- selectivity ratio [7]: > 1000
- Activity [8]: Non-toxic
- inhibition (HREC [9]): Dose-dependent effect
- inhibition (HREC [10]): Dose-dependent effect
- Activity [11]: <10%
- Activity [12]: <10%
- Activity [13]: Non-toxic
- Activity (HREC [14]): Dose-dependent effect
- inhibition (Mus musculus [15]): Active
- Activity (Mus musculus [16]): Non-toxic
